# ChEMBL document CHEMBL3286264, “Discovery of novel and selective SIRT6 inhibitors” (J Med Chem, 2014)
# Calls of active or inactive are those of the source. The rule behind the calls is not given here.
# Key:
# Homo sapiens [1] = species on record: Homo sapiens; assay: Selectivity ratio of IC50 for SIRT2 (unknown origin) to IC50 for SIRT6 (unknown origin)
# Method in brief: (§1)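 Deacetylase activity measured with commercial fluorescence-based SIRT1, SIRT2 or SIRT6 kits per manufacturer's instructions. Compounds from 50 mM DMSO stocks, tested from 8 μM to 5 mM. IC50 derived by logarithmic nonlinear regression. Three independent determinations per compound.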
# BXPC-3 [2] = assay: Increase in GLUT1 expression in human BxPC3 cells at 200 uM after 6 hrs by Western blotting analysis; type: functional, cell-based
# Method in brief: (§2)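 BxPC-3 cells plated 4 × 10^5 per well and allowed to adhere 24 h. Treated either 24 h at the stated concentrations or for a time course at 200 μM. Lysed in Tris-HCl pH 7.5/NaCl/NP40 buffer. 30 μg protein run on 15% SDS-PAGE and transferred to PVDF. GLUT-1 and γ-tubulin detected by immunoblotting with ECL.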
# BXPC-3 [3] = assay: Inhibition of PMA-induced TNF-alpha secretion in human BxPC3 cells at 100 uM incubated for overnight prior to stimulation of PMA for 24 hrs by ELISA; type: functional; settings: BXPC-3, 24 h
# Method in brief: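 BxPC-3 cells (3 × 10^5/well) allowed to adhere 24 h, then incubated overnight with 100 μM compound or vehicle. Stimulated 24 h with 25 ng/mL PMA. TNF-α in supernatants measured by DuoSet ELISA. Expressed as % inhibition.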
# [4] = molecular target: T1, NAD-dependent protein deacylase sirtuin-6 (Homo sapiens, UniProt Q8N6T7); assay: Inhibition of SIRT6 (unknown origin) at 200 uM by fluorescence-based assay
# T1 sequence (Q8N6T7 whole entry): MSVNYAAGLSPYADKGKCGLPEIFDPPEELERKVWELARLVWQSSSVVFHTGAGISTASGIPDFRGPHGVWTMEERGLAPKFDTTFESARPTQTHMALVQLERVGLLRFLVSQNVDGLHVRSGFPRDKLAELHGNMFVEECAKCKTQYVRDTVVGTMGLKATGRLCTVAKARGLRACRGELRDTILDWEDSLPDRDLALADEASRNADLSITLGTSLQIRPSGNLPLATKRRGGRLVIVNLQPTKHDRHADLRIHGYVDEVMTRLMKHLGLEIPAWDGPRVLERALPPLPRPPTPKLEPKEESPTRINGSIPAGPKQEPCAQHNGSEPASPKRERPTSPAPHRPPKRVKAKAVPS
# [5] = molecular target: T1, NAD-dependent protein deacylase sirtuin-6; assay: Inhibition of SIRT6 in human BxPC3 cells assessed as increase in H3K9 acetylation at 100 uM after 18 hrs by immunoblot analysis; type: cell-based; settings: BXPC-3
# Method in brief: (§3)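 BxPC-3 cells plated 4 × 10^5 per well, adhered 24 h, then given 100 μM compound or matching DMSO (final DMSO 2–6‰) for varying times. Lysates (30 μg) resolved on 15% SDS-PAGE and immunoblotted for acetyl-H3K9 and total H3 with ECL. Acetyl-H3K9 normalized to total H3 and expressed as % versus vehicle-treated cells.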
# BXPC-3 [6] = assay: Increase in [14C]-2-deoxy-D-glucose uptake in human BxPC3 cells at 200 uM after 18 hrs by scintillation counting analysis relative to control; type: functional
# Method in brief: (§4)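 Human BxPC-3 or rat L6 cells (6 × 10^5/well) treated in triplicate for 18 h with 200 μM (final) compound in complete medium. Uptake measured with 0.5 mM 2-deoxy-D-glucose/[14C]-2-deoxy-D-glucose (0.5 μCi/well) in KRH buffer for 5 min at 37 °C. Cells lysed in 0.1% SDS for scintillation counting. Uptake in presence of cytochalasin B plus phloretin subtracted. Expressed relative to untreated.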
# [7] = molecular target: T1, NAD-dependent protein deacylase sirtuin-6; assay: Inhibition of SIRT6 in human BxPC3 cells assessed as increase in H3K9 acetylation at 100 uM after >18 hrs by immunoblot analysis; type: cell-based; settings: BXPC-3; method in brief: as §3
# [8] = molecular target: T1, NAD-dependent protein deacylase sirtuin-6; assay: Inhibition of SIRT6 (unknown origin); method in brief: as §1
# [9] = molecular target: T2, NAD-dependent protein deacetylase sirtuin-1 (Homo sapiens, UniProt Q96EB6); assay: Inhibition of SIRT1 (unknown origin); method in brief: as §1
# T2 sequence (Q96EB6 whole entry): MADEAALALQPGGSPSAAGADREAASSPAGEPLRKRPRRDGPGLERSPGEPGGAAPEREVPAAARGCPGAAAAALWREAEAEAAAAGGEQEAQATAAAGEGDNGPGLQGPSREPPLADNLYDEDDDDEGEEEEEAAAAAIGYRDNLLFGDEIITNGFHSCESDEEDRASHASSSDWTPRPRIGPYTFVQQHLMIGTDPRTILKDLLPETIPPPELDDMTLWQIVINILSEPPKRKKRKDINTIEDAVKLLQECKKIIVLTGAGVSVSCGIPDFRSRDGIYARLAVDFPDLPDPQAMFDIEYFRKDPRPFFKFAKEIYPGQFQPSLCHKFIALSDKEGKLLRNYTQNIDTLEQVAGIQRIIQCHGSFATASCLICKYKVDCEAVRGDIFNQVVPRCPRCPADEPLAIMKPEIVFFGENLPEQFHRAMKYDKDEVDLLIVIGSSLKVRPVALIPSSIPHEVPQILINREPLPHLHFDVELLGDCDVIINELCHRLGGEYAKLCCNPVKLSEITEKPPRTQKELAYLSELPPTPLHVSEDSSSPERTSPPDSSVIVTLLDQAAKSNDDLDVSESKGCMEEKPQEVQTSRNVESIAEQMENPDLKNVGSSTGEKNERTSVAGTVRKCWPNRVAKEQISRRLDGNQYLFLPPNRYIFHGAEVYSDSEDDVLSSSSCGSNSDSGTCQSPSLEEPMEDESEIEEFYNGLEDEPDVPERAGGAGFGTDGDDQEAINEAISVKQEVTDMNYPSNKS
# Homo sapiens [10] = species on record: Homo sapiens; assay: Selectivity ratio of IC50 for SIRT1 (unknown origin) to IC50 for SIRT6 (unknown origin); method in brief: as §1
# [11] = molecular target: T3, NAD-dependent protein deacetylase sirtuin-2 (Homo sapiens, UniProt Q8IXJ6); assay: Inhibition of SIRT2 (unknown origin); method in brief: as §1
# T3 sequence (Q8IXJ6 whole entry): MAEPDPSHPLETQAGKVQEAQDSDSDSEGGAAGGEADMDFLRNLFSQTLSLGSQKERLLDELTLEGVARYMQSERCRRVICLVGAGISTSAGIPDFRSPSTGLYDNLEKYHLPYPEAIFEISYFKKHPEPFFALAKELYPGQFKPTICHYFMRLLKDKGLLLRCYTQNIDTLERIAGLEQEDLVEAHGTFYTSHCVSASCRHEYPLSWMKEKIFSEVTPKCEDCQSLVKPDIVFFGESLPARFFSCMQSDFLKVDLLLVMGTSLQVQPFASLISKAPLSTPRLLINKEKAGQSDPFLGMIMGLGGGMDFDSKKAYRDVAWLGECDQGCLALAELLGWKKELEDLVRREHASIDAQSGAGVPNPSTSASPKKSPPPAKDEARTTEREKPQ
# L6 = assay: Increase in [14C]-2-deoxy-D-glucose uptake in rat L6 cells at 200 uM after 18 hrs by scintillation counting analysis relative to control; type: functional; method in brief: as §4
# BXPC-3 [12] = assay: Increase in GLUT1 expression in human BxPC3 cell surface at 100 uM after 24 hrs by flow cytometry; type: functional, cell-based
# Method in brief: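 BxPC-3 cells plated 4 × 10^5 per well, allowed to adhere 24 h, then exposed 24 h to 100 μM compound or DMSO vehicle. Cells trypsinized, fixed 10 min in 100% methanol at −20 °C, stained with anti-GLUT-1 antibody then anti-mouse IgG2a (each 30 min, 4 °C). Analysed by flow cytometry, 10.000 events/sample.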
# BXPC-3 [13] = assay: Increase in GLUT1 expression in human BxPC3 cells at 12.5 to 200 uM after 24 hrs by Western blotting analysis; type: functional, cell-based; method in brief: as §2
smiles,measurement,setting,value
N=C(Nc1ccccc1)SC1CC(=O)N(c2ccc(C(=O)O)cc2)C1=O (racemic),Ratio IC50,Homo sapiens [1],9.63
same,Activity,BXPC-3 [2],Active
same,inhibition at 100 µM,BXPC-3 [3],53%
same,inhibition,[4],66%
same,inhibition,[5],Active
same,fold change (FC),BXPC-3 [6],3.09
same,inhibition,[7],inactive
same,IC50,[8],181 µM
same,IC50,[9],3470 µM
same,Ratio IC50,Homo sapiens [10],19.1
same,IC50,[11],1740 µM
same,fold change (FC),L6,1.55
O=C(CSCc1ccc(Cl)c(Cl)c1)Nc1cnc(O)nc1O,inhibition,[4],inactive
O=c1cc(-c2ccccc2)[nH]c(=O)[nH]1,inhibition,[4],inactive
O=C(Nc1ccc(NS(=O)(=O)c2ccc(Oc3ccc([N+](=O)[O-])cc3)cc2)cc1)c1ccccc1,inhibition,[4],inactive
O=C(CSc1nc[nH]n1)CSc1nc[nH]n1,inhibition,[4],inactive
NC(=O)c1ccc[n+](CCCCCC[n+]2cccc(C(N)=O)c2)c1,inhibition,[4],inactive
COc1ccc(OCC(O)Cn2c(NCCc3ccccc3)nc3c2c(=O)[nH]c(=O)n3C)cc1 (stereo unspecified),inhibition,[4],inactive
O=c1[nH]c(=O)c2cc(S(=O)(=O)Nc3ccc(Oc4cccnc4)cc3)ccc2[nH]1,Ratio IC50,Homo sapiens [1],1.07
same,inhibition at 100 µM,BXPC-3 [3],73%
same,inhibition,[4],100%
same,inhibition,[5],Active
same,fold change (FC),BXPC-3 [6],1.3
same,inhibition,[7],inactive
same,Activity,BXPC-3 [12],Active
same,IC50,[8],106 µM
same,IC50,[9],314 µM
same,Activity,BXPC-3 [13],Active
same,Ratio IC50,Homo sapiens [10],2.96
same,IC50,[11],114 µM
same,fold change (FC),L6,1.98
CCOc1ccc(NC2SC(=O)NC2=O)cc1 (stereo unspecified),inhibition,[4],inactive
O=C(Nc1ccc(O)c(C(=O)O)c1)c1cccc(NC(=O)c2ccco2)c1,Ratio IC50,Homo sapiens [1],8.44
same,inhibition at 100 µM,BXPC-3 [3],50%
same,fold change (FC),BXPC-3 [6],1.11
same,Activity,BXPC-3 [12],Active
same,IC50,[8],89 µM
same,IC50,[9],1580 µM
same,Activity,BXPC-3 [13],Active
same,Ratio IC50,Homo sapiens [10],17.7
same,IC50,[11],751 µM
same,fold change (FC),L6,1.2
O=C(NCc1nc(-c2cccnc2)n[nH]1)c1cnccn1,Ratio IC50,Homo sapiens [1],1.71
same,inhibition,[4],12%
same,IC50,[8],1340 µM
same,IC50,[9],1470 µM
same,Ratio IC50,Homo sapiens [10],1.1
same,IC50,[11],2290 µM
Cc1nc(=O)c2c([nH]1)CC1CCC(C2)N1Cc1ccc2c(c1)CC(C)O2 (stereo unspecified),inhibition,[4],inactive
O=C1NC(=O)C2(CCCCCC2)N1,inhibition,[4],inactive
CC1(CCC(=O)O)NC(=O)NC1=O (stereo unspecified),inhibition,[4],inactive
